Reference: ChEMBL document CHEMBL2321859, “Cytotoxic betulin-derived hydroxypropargylamines trigger apoptosis” (Bioorg Med Chem, 2013)

Tests used:
MCF7 = assay: Cytotoxicity against human MCF7 cells assessed as cell viability after 96 hrs by SRB assay; assay type: functional, cell-based; conditions: Homo sapiens, MCF7, 96 h
A549 [1] = assay: Cytotoxicity against human A549 cells assessed as cell viability after 96 hrs by SRB assay; assay type: functional, cell-based; conditions: Homo sapiens, A549, 96 h
[2] = Solubility of the compound in water/DMSO mixture; assay type: physicochemical; conditions: water/DMSO mixture; read-out: solubility
How it was run: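 Solubility was measured in water/DMSO (95:5, v/v) by HPLC with UV/vis detection.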

NIH3T3 = assay: Cytotoxicity against mouse NIH/3T3 cells assessed as cell viability after 96 hrs by SRB assay; assay type: cell-based; conditions: NIH3T3, 96 h
A2780 = assay: Cytotoxicity against human A2780 cells assessed as cell viability after 96 hrs by SRB assay; assay type: functional, cell-based; conditions: Homo sapiens, A2780, 96 h
A549 [3] = assay: Induction of apoptosis in human A549 cells assessed as early apoptotic cells at 5 uM after 6 hrs by annexin V/propidium iodide staining-based FACS flow cytometric analysis relative to control; assay type: functional
How it was run: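 A549 cells incubated 6 h with compound, then analysed by FACS annexin V/propidium iodide assay. Phosphatidylserine translocation to the outer membrane was taken as the early-apoptosis marker. Cells were scored as percentage dying by necrosis versus programmed cell death. Betulinic acid and maslinic acid were the reference standards.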

[4] = Cytotoxicity against human A253 cells assessed as cell viability after 96 hrs by SRB assay; assay type: functional, cell-based; conditions: Homo sapiens, A253, 96 h
SW-1736 = assay: Cytotoxicity against human SW1736 cells assessed as cell viability after 96 hrs by SRB assay; assay type: functional, cell-based; conditions: Homo sapiens, SW-1736, 96 h
[5] = Cytotoxicity against human 518A2 cells assessed as cell viability after 96 hrs by SRB assay; assay type: functional, cell-based; conditions: Homo sapiens, 518A2, 96 h
8505C = assay: Cytotoxicity against human 8505C cells assessed as cell viability after 96 hrs by SRB assay; assay type: functional, cell-based; conditions: Homo sapiens, 8505C, 96 h
DLD-1 = assay: Cytotoxicity against human DLD1 cells assessed as cell viability after 96 hrs by SRB assay; assay type: functional, cell-based; conditions: Homo sapiens, DLD-1, 96 h
[6] = Cytotoxicity against human Lipo cells assessed as cell viability after 96 hrs by SRB assay; assay type: functional, cell-based; conditions: Homo sapiens, Lipo, 96 h

Compound: C=C(C)[C@@H]1CC[C@]2([C@H](O)C#CCN3CCOCC3)CC[C@]3(C)[C@H](CC[C@@H]4[C@@]5(C)CC[C@H](OC(C)=O)C(C)(C)[C@@H]5CC[C@]43C)[C@@H]12.Cl
- IC50 (MCF7): 7.7 µM
- IC50 (A549 [1]): 7.6 µM
- solubility [2]: 0.192 mg/mL
- IC50 (NIH3T3): 7.2 µM
- IC50 (A2780): 4.1 µM
- Activity (A549 [3]): >90%
- IC50 [4]: 5.2 µM
- IC50 (SW-1736): 8.9 µM
- IC50 [5]: 7 µM
- IC50 (8505C): 7.2 µM
- IC50 (DLD-1): 5 µM
- IC50 [6]: 2.4 µM
